Assay outcomes as filed in PubChem BioAssay.
KDM4C inh = inhibitors of human demethylase GASC-1 KDM4C | hit rate 0.15% among 96,000 | inhibition, % at 12.5 µM | GST-KDM4C 2-372, H3K9me3 peptide, LANCE TR-FRET | Q9H3R0;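 active means mean replicate inhibition above about 25%, with at least 55% of replicates also reaching it, limit read from the data, passing the limit was not always enough; inconclusive means only one of those two conditions met; inactive means neither condition met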
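Material: N-terminal GST-fused human GASC-1 (KDM4C) fragment, residues 2-372. Input: 10 nM enzyme. Incubation: enzyme reaction 30 min, then detection 60 min, both room temperature. Doses: one test concentration per compound. Read-out basis: inhibition from TR-FRET ratio decrease. Detection: LANCE TR-FRET, excitation 340 nm, emissions 618 and 671 nm.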
IDH1 R132H inh = inhibitors of human IDH1 R132H | IDH1 R132H reductase, diaphorase/resazurin fluorescence, 60 min | hit rate 0.18% among 70,000 | AID 624101 | inhibition, % at 10 µM; in the data active means inhibition above about 34%; inconclusive means no clear call, values can overlap the other calls; inactive means below about 11%;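 further: 0% = DMSO and 100% = no enzyme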
Target sequence (O75874 whole entry R132H): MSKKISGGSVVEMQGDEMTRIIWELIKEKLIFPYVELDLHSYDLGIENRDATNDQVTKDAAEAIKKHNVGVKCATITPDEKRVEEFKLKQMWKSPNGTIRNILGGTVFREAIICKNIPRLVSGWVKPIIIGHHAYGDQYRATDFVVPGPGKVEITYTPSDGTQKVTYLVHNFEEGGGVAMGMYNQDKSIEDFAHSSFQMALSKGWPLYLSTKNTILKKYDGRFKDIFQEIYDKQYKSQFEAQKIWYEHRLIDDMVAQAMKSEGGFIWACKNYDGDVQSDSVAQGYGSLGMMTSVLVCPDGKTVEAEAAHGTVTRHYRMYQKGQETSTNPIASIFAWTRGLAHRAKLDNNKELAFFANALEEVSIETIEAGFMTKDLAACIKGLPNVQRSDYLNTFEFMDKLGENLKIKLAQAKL
Pf Dd2 inh = inhibitors of Plasmodium falciparum Dd2 growth; AID 1159554; P. falciparum Dd2 growth, SYBR Green, 72 h; stronger effect = lower value; activity change, % at 10 µM; hit rate 2.3% among 94,000; in the data active means activity change below about -80%; inconclusive means no clear call, values can overlap the other calls
T cruzi growth-1 = inhibitors of T. cruzi proliferation. T. cruzi beta-gal in NIH3T3, GalScreen luminescence, 90 h. inhibition, % at 8.34 µM. hit rate 5.9% among 77,000. AID 624255;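 active means mean inhibition above about 93%, with at least 55% of replicates each passing it, limit read from the data, passing the limit was not always enough; inconclusive means only one of those two conditions holds; inactive means neither condition holds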
T cruzi growth-2 = blocks T. cruzi growth in NIH3T3 host cells; inhibition, % at 8.35 µM; hit rate 72% among 5,600; T. cruzi beta-gal in NIH3T3, GalScreen luminescence, 90 h; shares compounds with T cruzi growth-1;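 active means mean replicate inhibition above about 95% and at least 55% of replicates individually reaching it, limit read from the data; inconclusive means only one of the two criteria is met; inactive means neither criterion is met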
T cruzi growth-3 = Trypanosoma cruzi proliferation inhibition | shares compounds with T cruzi growth-1 | T. cruzi beta-gal in NIH3T3, GalScreen luminescence, 90 h | inhibition, % at 2.09 µM | hit rate 21% among 5,600;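 active means mean inhibition above about 95%, with at least 55% of replicates also reaching it, limit read from the data; inconclusive means meets just one of the two conditions; inactive means meets neither condition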;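 further: plate controls were neutral control median for no effect and positive control median for full effect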
3T3 cytotox = kills mouse NIH/3T3 fibroblasts; NIH/3T3 viability, CellTiter-Glo ATP luminescence, 90 h; hit rate 14% among 5,600; cytotoxicity (signal decrease), % at 8.35 µM; shares compounds with T cruzi growth-1; AID 651742;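 active means mean signal decrease across replicates above about 35% based on untreated-well scatter, with enough replicates individually passing, limit read from the data; inconclusive means no rule stated though some were filed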;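 further: 0% = median of neutral control wells and 100% = median of positive control wells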
3T3 cytotox 2 = kills mouse NIH/3T3 fibroblasts. hit rate 56% among 5,600. NIH/3T3 viability, CellTiter-Glo ATP luminescence, 90 h. AID 651744. shares compounds with T cruzi growth-1. inhibition, % at 24.9 µM;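 active means mean loss of cell viability signal at or above a set limit, and enough replicates individually reaching it; inconclusive means meets only the mean limit or only the replicate share; inactive means meets neither condition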;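 further: 0% = median of neutral control wells and 100% = median of positive control wells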
Active calls of the source: *; ? = inconclusive; . = no result given. Most compounds without a hit are left out; they make up all but 5.9% or so of the library.

SMILES	KDM4C inh	IDH1 R132H inh	Pf Dd2 inh	T cruzi growth-1	T cruzi growth-2	T cruzi growth-3	3T3 cytotox	3T3 cytotox 2
O=C(O)C[C@@H]1C[C@H]2c3cc(NC(=O)Nc4ccc(C(F)(F)F)cc4)ccc3O[C@H]2[C@@H](CO)O1	-1	0	12	-8	.	.	.	.
C[C@H]1CCCCO[C@@H](CN(C)S(=O)(=O)c2cccs2)[C@@H](C)CN([C@@H](C)CO)C(=O)c2cc(NC(=O)Nc3ccc4c(c3)OCO4)ccc2O1	1	.	-64	111*	111*	48	14	10
O=C(c1noc2c1CCCC2)N(C1CCCCC1)C1CCCCC1	.	-1	.	.	.	.	.	.
Nc1nnc(SCC(=O)Nc2ccc(I)cc2)s1	.	-1	.	.	.	.	.	.
C[C@@H]1CCCCO[C@@H](CN(C)C(=O)Nc2ccc(C(F)(F)F)cc2)[C@@H](C)CN([C@H](C)CO)C(=O)c2cc(NC(=O)C3CCCCC3)ccc2O1	1	2	-69	101*	107*	76	14	-5
OC[C@@H]1[C@H](c2ccc(C3=CCCC3)cc2)[C@H]2CN(CCC(F)(F)F)CCCCN12	.	.	-77	103*	100*	58	15	103*
N#C[C@@H]1[C@H](c2ccc(C3=CCCCC3)cc2)[C@H](CO)N1S(=O)(=O)c1ccccc1	5	.	-14	90	.	.	.	.
CC(=O)Nc1ccc(-c2nnc(SCC(=O)NC3CCCCC3)n2C)cc1	.	0	.	.	.	.	.	.
C[C@@H]1CN([C@H](C)CO)C(=O)c2cc(/C=C/c3ccccc3)cnc2O[C@@H]1CN(C)S(=O)(=O)c1ccc(F)cc1	-1	0	-35	80*	105*	41	17	51*
COCC(=O)NC[C@@H]1[C@H](c2ccc(C3=CCCC3)cc2)[C@H](CO)N1C(C)=O	2	.	-8	116*	96*	1	3	-9
C[C@@H]1CCCCO[C@@H](CN(C)Cc2ccccc2)[C@@H](C)CN([C@H](C)CO)C(=O)c2cc(NC(=O)Nc3ccc4c(c3)OCO4)ccc2O1	-1	0	36	43	.	.	.	.
O=C(C[C@H]1CC[C@@H]2[C@H](COC[C@H](O)CN2Cc2ccc3c(c2)OCO3)O1)Nc1ccc(-c2ccccc2)cc1	1	.	-14	112*	106*	35	5	50*
C[C@@H]1CCCCO[C@@H](CN(C)C(=O)Nc2ccc(F)cc2)[C@@H](C)CN([C@@H](C)CO)C(=O)c2cc(NC(=O)Nc3cccc4ccccc34)ccc2O1	0	.	-77	89	.	.	.	.
Cn1cnc(S(=O)(=O)N2CC[C@H]3[C@H](CO)Nc4ccc(-c5cccc(F)c5)cc4[C@H]32)c1	-1	.	4	110*	99*	30	-1	3
CCC(=O)N1CCCCN2[C@H](CO)[C@H](c3ccc(C#CCOC)cc3)[C@H]2C1	-1	.	-14	64	.	.	.	.
CO[C@H]1CN(C)C(=O)c2cc(NS(=O)(=O)c3cccc(F)c3)ccc2OC[C@@H](C)N(Cc2cc(F)ccc2F)C[C@H]1C	-2	0	-33	?	111*	76	-8	52*
C[C@H](CO)N1C[C@H](C)[C@@H](CN(C)Cc2ccc(-c3ccccc3)cc2)Oc2ccc(NC(=O)c3ccncc3)cc2CC1=O	0	-5	-79	125*	112*	82	19	106*
C[C@@H]1O[C@@H](OC[C@H]2O[C@@H](Oc3cc(O)c4c(c3)OC(c3ccc(O)cc3)CC4=O)[C@H](O)[C@@H](O)[C@@H]2O)[C@H](O)[C@H](O)[C@H]1O (stereo not given in full)	.	0	.	.	.	.	.	.
CCCNC(=O)N1[C@H](C#N)[C@H](c2ccc(C3=CCCCC3)cc2)[C@@H]1CO	.	.	?	99*	101*	116*	22	33*
COc1ccc2c3c(n(C)c2c1)[C@@H](CO)N(C)CC31CN(C(=O)c2ccc3c(c2)OCO3)C1	0	.	-43	.	.	.	.	.
O=C(c1cccc(F)c1)N1CCCCN2[C@H](CO)[C@H](c3ccc(-c4ccncc4)cc3)[C@@H]2C1	0	.	-41	110*	113*	82	-12	0
COc1ccc(NC(=O)Nc2ccc3c(c2)C(=O)N([C@H](C)CO)C[C@@H](C)[C@H](CN(C)Cc2ccc(Cl)c(Cl)c2)OCCCC[C@H](C)O3)cc1	-2	.	-62	121*	93	107*	9	17
COc1ccc(C)cc1NC(=O)CSc1nc(C)cc(-c2ccccc2)n1	.	0	.	.	.	.	.	.
C[C@H]1CN([C@@H](C)CO)C(=O)c2cc(N(C)C)ccc2O[C@H]1CN(C)CC1CCCCC1	9	-2	15	4	.	.	.	.
C[C@@H]1CN([C@@H](C)CO)C(=O)c2cc(NS(=O)(=O)c3ccc(Cl)cc3)ccc2O[C@@H](C)CCCCO[C@H]1CN(C)S(=O)(=O)c1ccccc1	-1	-1	-22	120*	108*	53	11	4
SMILES	KDM4C inh	IDH1 R132H inh	Pf Dd2 inh	T cruzi growth-1	T cruzi growth-2	T cruzi growth-3	3T3 cytotox	3T3 cytotox 2
COc1ccc(NC(=O)N(C)C[C@@H]2Oc3cc(C#CCC(C)C)ccc3S(=O)(=O)N([C@H](C)CO)C[C@@H]2C)cc1	-4	-10	-66	104*	101*	92	27	63*
O=C(c1ccc(F)cc1)N1CC(=O)N2[C@H](C1)[C@H](c1ccc(-c3cccnc3)cc1)[C@@H]2CO	0	.	-6	.	.	.	.	.
CCOC(=O)Cc1cc(C(=O)c2ccc(OC)cc2)sc1-c1ccc(OC)cc1	.	-1	.	.	.	.	.	.
CC(C)NC(=O)N1[C@H](C#N)[C@@H](c2ccc(C#CC3CCCCC3)cc2)[C@@H]1CO	1	.	-73	96*	96*	113*	-2	105*
Cc1ccc(NC(=O)CSc2n[nH]c(N)n2)cc1Cl	.	0	.	.	.	.	.	.
COc1ccc(CCNC(=O)C2OCCc3ccccc32)cc1OC (stereo not given)	.	0	.	.	.	.	.	.
CC(=O)C(C)Sc1ncnc2sc(-c3ccccc3)cc12 (stereo not given)	.	0	.	.	.	.	.	.
C[C@H](O)C#Cc1ccc2c(c1)O[C@H](CN(C)Cc1cccnc1)[C@H](C)CN([C@@H](C)CO)S2(=O)=O	.	.	7	.	.	.	.	.
COc1ccccc1-c1ccc([C@H]2[C@@H](CO)N(C(=O)C3CC3)[C@H]2C#N)cc1	4	0	38	103*	41	21	0	-2
